Laboratory results published in ChEMBL document CHEMBL1147141, “Potent nonpeptide antagonists of the bradykinin B1 receptor: structure-activity relationship studies with novel diaminochroman carboxamides” (J Med Chem, 2007).

Legend:
B1 bradykinin receptor [1] = biological target: T1, B1 bradykinin receptor (Homo sapiens, UniProt P46663); test: Displacement of [3H]DAK from human bradykinin B1 receptor expressed in CHOD cells; format: cell-based
T1 sequence (P46663 whole entry): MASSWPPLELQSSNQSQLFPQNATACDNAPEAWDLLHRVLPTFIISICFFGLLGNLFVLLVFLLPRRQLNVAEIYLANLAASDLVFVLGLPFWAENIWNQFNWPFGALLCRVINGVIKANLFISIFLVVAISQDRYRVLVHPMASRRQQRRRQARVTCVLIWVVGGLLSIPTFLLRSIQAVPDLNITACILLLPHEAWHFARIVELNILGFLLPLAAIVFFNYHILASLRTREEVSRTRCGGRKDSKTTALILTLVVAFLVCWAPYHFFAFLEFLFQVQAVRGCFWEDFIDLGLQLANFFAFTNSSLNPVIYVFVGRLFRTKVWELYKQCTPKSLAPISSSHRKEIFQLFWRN

B1 bradykinin receptor [2] = biological target: T1, B1 bradykinin receptor; test: Antagonist activity at human bradykinin B1 receptor expressed in CHOD cells assessed as effect on DAK-induced calcium flux; format: functional, cell-based
B1 bradykinin receptor [3] = biological target: T2, B1 bradykinin receptor (Rattus norvegicus, UniProt P97583); test: Antagonist activity at rat bradykinin B1 receptor; format: functional
T2 sequence (P97583 whole entry): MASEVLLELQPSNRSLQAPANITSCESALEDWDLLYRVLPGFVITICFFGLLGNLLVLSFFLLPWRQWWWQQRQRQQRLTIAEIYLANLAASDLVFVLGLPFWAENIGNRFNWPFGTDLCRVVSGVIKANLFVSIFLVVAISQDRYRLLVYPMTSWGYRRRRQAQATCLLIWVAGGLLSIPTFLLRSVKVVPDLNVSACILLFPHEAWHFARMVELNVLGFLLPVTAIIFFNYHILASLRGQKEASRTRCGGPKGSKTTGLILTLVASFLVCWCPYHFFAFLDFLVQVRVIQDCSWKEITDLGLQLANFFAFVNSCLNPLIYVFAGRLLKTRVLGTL

[4] = Metabolic stability in rat liver microsomes; format: ADME, Microsome; details: read-out: Stability
B1 bradykinin receptor [5] = biological target: T3, B1 bradykinin receptor (Oryctolagus cuniculus, UniProt P48748); test: Antagonist activity at rabbit bradykinin B1 receptor; format: functional
T3 sequence (P48748 whole entry): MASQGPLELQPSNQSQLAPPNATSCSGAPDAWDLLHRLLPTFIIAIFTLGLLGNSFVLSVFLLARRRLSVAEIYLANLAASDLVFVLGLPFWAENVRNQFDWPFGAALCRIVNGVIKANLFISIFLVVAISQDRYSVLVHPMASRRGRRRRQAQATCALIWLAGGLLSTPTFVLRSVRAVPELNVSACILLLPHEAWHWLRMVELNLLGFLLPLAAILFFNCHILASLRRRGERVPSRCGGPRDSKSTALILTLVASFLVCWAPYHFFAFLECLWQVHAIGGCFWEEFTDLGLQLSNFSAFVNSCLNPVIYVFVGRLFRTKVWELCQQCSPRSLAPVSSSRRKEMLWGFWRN

[6] = Volume of distribution at steady state in Sprague-Dawley rat at 1 mg/kg, iv; format: ADME, organism-based; set-up: dose 1 mg/kg, route intravenous; details: in vivo, read-out: Vss
Method in brief: (§1)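 Male Sprague-Dawley rats (225-280 g) with femoral and jugular vein cannulae were fasted overnight. They received an i.v. bolus of 1 mg/kg in 100% DMSO, prepared on the dosing day, n = 3. Blood was drawn via jugular cannula over 6 or 8 h into heparin. Plasma was acetonitrile-precipitated and measured by LC-MS/MS (positive MRM). Parameters were noncompartmental and reported with SEM.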

[7] = Half life in Sprague-Dawley rat at 1 mg/kg, iv; format: ADME, organism-based; set-up: dose 1 mg/kg, route intravenous; details: in vivo; method in brief: as §1
[8] = Clearance in Sprague-Dawley rat at 1 mg/kg, iv; format: ADME, organism-based; set-up: dose 1 mg/kg, route intravenous; details: in vivo; method in brief: as §1
[9] = Metabolic stability in human liver microsomes; format: ADME, Microsome; details: read-out: Stability
[10] = Oral bioavailability in Sprague-Dawley rat at 10 mg/kg, po; format: ADME, organism-based; details: in vivo
Method in brief: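 Male Sprague-Dawley rats (225-280 g), cannulated and fasted overnight, were dosed by oral gavage at 10 mg/kg in 1% Tween 80, 2% HPMC, prepared 24-48 h before dosing, n = 3. Jugular blood was sampled over 6 or 8 h. Plasma was analysed by LC-MS/MS and parameters derived noncompartmentally.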

| Structure (SMILES) | Ki (B1 bradykinin receptor [1]) | IC50 (B1 bradykinin receptor [2]) | further results |
| --- | --- | --- | --- |
| CC(C)CNCc1ccc2c(c1)OCC[C@H]2NC(=O)C[C@@H](NS(=O)(=O)c1cccc(C(F)(F)F)c1)c1ccc(F)cc1 | 5.9 nM (antagonist) | 14.8 nM (antagonist) |  |
| O=C(C[C@@H](NS(=O)(=O)c1cccc(C(F)(F)F)c1)c1ccc(F)cc1)N[C@@H]1CCOc2cc(CNC3CCC3)ccc21 | 10 nM (antagonist) | 46.2 nM (antagonist) |  |
| CC(C)(C)NCc1ccc2c(c1)OCC[C@H]2NC(=O)C[C@@H](NS(=O)(=O)c1ccc(Cl)cc1Cl)c1ccccc1 | 127 nM (antagonist) | 255 nM (antagonist) |  |
| CC(C)(C)NCc1ccc2c(c1)OCC[C@H]2NC(=O)C[C@@H](NS(=O)(=O)c1cccc(Cl)c1)c1ccccc1 | 27.7 nM (antagonist) | 113 nM (antagonist) |  |
| CC(C)(C)NCc1ccc2c(c1)OCC[C@H]2NC(=O)C[C@@H](NS(=O)(=O)c1ccc2ccccc2c1)c1ccccc1 | 5.4 nM (antagonist) | 17 nM (antagonist) |  |
| Cc1c(Cl)cccc1S(=O)(=O)N[C@H](CC(=O)N[C@@H]1CCOc2cc(CNC(C)(C)C)ccc21)c1ccccc1 | 40.6 nM (antagonist) | 207 nM (antagonist) |  |
| CC(C)(C)NCc1ccc2c(c1)OCC[C@H]2NC(=O)C[C@@H](NS(=O)(=O)c1ccc(C(C)(C)C)cc1)c1ccccc1 | 24.8 nM (antagonist) | 60.9 nM (antagonist) |  |
| O=C(C[C@@H](NS(=O)(=O)c1ccc2ccccc2c1)c1ccccc1)N[C@@H]1CCOc2cc(CNC3CCCCC3)ccc21 | 21.8 nM (antagonist) | 69.9 nM (antagonist) |  |
| CNCc1ccc2c(c1)OCC[C@H]2NC(=O)C[C@@H](NS(=O)(=O)c1ccc2ccccc2c1)c1ccccc1 | 138 nM (antagonist) | 212 nM (antagonist) |  |
| CC(C)(C)NCc1ccc2c(c1)OCC[C@H]2NC(=O)C[C@@H](NS(=O)(=O)c1ccc(C(F)(F)F)cc1)c1ccccc1 | 77.6 nM (antagonist) | 330 nM (antagonist) |  |
| C[C@@H]1CCC[C@H](C)N1Cc1ccc2c(c1)OCC[C@H]2NC(=O)C[C@@H](NS(=O)(=O)c1ccc2ccccc2c1)c1ccccc1 | 13.4 nM (antagonist) | 96.3 nM (antagonist) |  |
| CC(C)(C)NCc1ccc2c(c1)OCC[C@H]2NC(=O)C[C@@H](NS(=O)(=O)c1ccc(Cl)c(Cl)c1)c1ccccc1 | 7.6 nM (antagonist) | 24.3 nM (antagonist) |  |
| CC(C)(C)NCc1ccc2c(c1)OCC[C@H]2NC(=O)C[C@@H](NS(=O)(=O)c1cccc(C(F)(F)F)c1)c1ccccc1 | 17.9 nM (antagonist) | 78.4 nM (antagonist) |  |
| CC(C)NCc1ccc2c(c1)OCC[C@H]2NC(=O)C[C@@H](NS(=O)(=O)c1cccc(C(F)(F)F)c1)c1ccc(F)cc1 | 4.7 nM (antagonist) | 20.1 nM (antagonist) |  |
| COCCNCc1ccc2c(c1)OCC[C@H]2NC(=O)C[C@@H](NS(=O)(=O)c1ccc(Cl)c(Cl)c1)c1ccc(F)cc1 | 6.7 nM (antagonist) | 9.4 nM (antagonist) |  |
| O=C(C[C@@H](NS(=O)(=O)c1ccc2ccccc2c1)c1ccccc1)N[C@@H]1CCOc2cc(CO)ccc21 | > 50000 nM | > 4000 nM |  |
| O=C(C[C@@H](NS(=O)(=O)c1cccc(C(F)(F)F)c1)c1ccc(F)cc1)N[C@@H]1CCOc2cc(CN3CCCC3)ccc21 | 5.5 nM (antagonist) | 19.7 nM (antagonist) | Ki (B1 bradykinin receptor [3]): 151 nM (antagonist); microsomal CLint [4]: 158 µL/min/mg; IC50 (B1 bradykinin receptor [5]): 450 nM (antagonist); Vd [6]: 13.7 L/kg; half-life [7]: 3.8 h; clearance [8]: 51.3 mL/min/kg; microsomal CLint [9]: 355 µL/min/mg; bioavailability [10]: 41% |

| Structure (SMILES) | Ki (B1 bradykinin receptor [1]) | IC50 (B1 bradykinin receptor [2]) | further results |
| --- | --- | --- | --- |
| CC(C)CNCc1ccc2c(c1)OCC[C@H]2NC(=O)C[C@@H](NS(=O)(=O)c1ccc2ccccc2c1)c1ccccc1 | 5 nM (antagonist) | 10.5 nM (antagonist) |  |
| CC(C)(C)NCc1ccc2c(c1)OCC[C@H]2NC(=O)C[C@@H](NS(=O)(=O)c1cc(Cl)c(F)cc1F)c1ccccc1 | 20.6 nM (antagonist) | 127 nM (antagonist) |  |
| CC(C)(C)NCc1ccc2c(c1)OCC[C@H]2NC(=O)C[C@@H](NS(=O)(=O)c1ccc(Cl)c(Cl)c1)c1ccc(F)cc1 | 5 nM (antagonist) | 9.6 nM (antagonist) |  |
| CC(C)(C)NCc1ccc2c(c1)OCC[C@H]2NC(=O)C[C@@H](NS(=O)(=O)c1ccccc1C(F)(F)F)c1ccccc1 | 367 nM (antagonist) | 2000 nM (antagonist) |  |
| CC(C)(C)NCc1ccc2c(c1)OCC[C@H]2NC(=O)C[C@@H](NS(=O)(=O)c1ccc(F)c(Cl)c1)c1ccccc1 | 25.2 nM (antagonist) | 203 nM (antagonist) |  |
| CC(C)(C)NCc1ccc2c(c1)OCC[C@H]2NC(=O)C[C@@H](NS(=O)(=O)c1cccc(C(F)(F)F)c1)c1ccc(C#N)cc1 | 120 nM (antagonist) | 566 nM (antagonist) |  |
| CC(C)(C)NCc1ccc2c(c1)OCC[C@H]2NC(=O)C[C@@H](NS(=O)(=O)c1ccccc1Cl)c1ccccc1 | 393 nM (antagonist) | 2030 nM (antagonist) |  |
| COCCNCc1ccc2c(c1)OCC[C@H]2NC(=O)C[C@@H](NS(=O)(=O)c1cccc(C(F)(F)F)c1)c1ccc(F)cc1 | 14 nM (antagonist) | 17.4 nM (antagonist) | Ki (B1 bradykinin receptor [3]): 208 nM (antagonist); microsomal CLint [4]: 265 µL/min/mg; IC50 (B1 bradykinin receptor [5]): 1680 nM (antagonist); Vd [6]: 8.09 L/kg; half-life [7]: 3.4 h; clearance [8]: 39.4 mL/min/kg; microsomal CLint [9]: 310 µL/min/mg; bioavailability [10]: 49% |
| CN(C)Cc1ccc2c(c1)OCC[C@H]2NC(=O)C[C@@H](NS(=O)(=O)c1ccc2ccccc2c1)c1ccccc1 | 84.8 nM (antagonist) | 167 nM (antagonist) |  |
| CC(C)(C)NCc1ccc2c(c1)OCC[C@H]2NC(=O)C[C@@H](NS(=O)(=O)c1cccc(C(F)(F)F)c1)c1ccc(F)cc1 | 4.8 nM (antagonist) | 9.9 nM (antagonist) |  |
| CCNCc1ccc2c(c1)OCC[C@H]2NC(=O)C[C@@H](NS(=O)(=O)c1ccc2ccccc2c1)c1ccccc1 | 8.9 nM (antagonist) | 60.2 nM (antagonist) |  |
| O=C(C[C@@H](NS(=O)(=O)c1ccc2ccccc2c1)c1ccccc1)N[C@@H]1CCOc2cc(CN3CCOCC3)ccc21 | 3.7 nM (antagonist) | 10.9 nM (antagonist) |  |
| CC(C)NCc1ccc2c(c1)OCC[C@H]2NC(=O)C[C@@H](NS(=O)(=O)c1ccc2ccccc2c1)c1ccccc1 | 8.3 nM (antagonist) | 45.9 nM (antagonist) |  |
| CC(C)(C)NCc1ccc2c(c1)OCC[C@H]2NC(=O)C[C@@H](NS(=O)(=O)c1ccc(Cl)cc1)c1ccccc1 | 132 nM (antagonist) | 580 nM (antagonist) |  |
| NCc1ccc2c(c1)OCC[C@H]2NC(=O)C[C@@H](NS(=O)(=O)c1ccc2ccccc2c1)c1ccccc1 | 308 nM (antagonist) | 352 nM (antagonist) |  |
| O=C(C[C@@H](NS(=O)(=O)c1ccc2ccccc2c1)c1ccccc1)N[C@@H]1CCOc2cc(CN3CCCC3)ccc21 | 5.7 nM (antagonist) | 14.8 nM (antagonist) |  |
